The values below come from ChEMBL document CHEMBL1932969, “Acyl derivatives of boswellic acids as inhibitors of NF-κB and STATs” (Bioorg Med Chem Lett, 2012).

Test [1] concerns HL-60. The experiment in a line: Anticancer activity against human HL60 cells after 48 hrs by MTT assay. The format is functional, cell-based. The settings on record: HL-60, 48 h. In short, it runs like this:
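Cell proliferation measured by MTT. Cells are incubated with each analog for 48 h at the indicated concentrations, then MTT reduction is read as an index of viability. OD of the untreated control is taken as 100% viability, and IC50 is derived from this.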

For test [2], the system named is HL-60. The experiment in a line: Induction of apoptosis in p53-deficient human HL60 cells assessed as apoptotic cells at 50 uM after 6 hrs by FITC-conjugated annexinV/PI-based flow cytometric analysis (reference value: 5 %). The format is functional. In short, it runs like this:
(§1)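 HL-60 cells incubated with each analog at 50 µM for 6 h, stained with annexin V-FITC/propidium iodide and analysed by flow cytometry. Lower right quadrant is apoptotic, upper right post-apoptotic, upper left necrotic. Three experiments, with representative dot plots shown.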

In test [3] the test system is HEp-2. The experiment in a line: Anticancer activity against human Hep2 cells assessed as growth inhibition at 50 uM after 48 hrs by SRB assay. The format is functional. The settings on record: HEp-2, 48 h, read-out: GI. In short, it runs like this:
(§2)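 Cells exposed to test compounds at 50 µM for 48 h. Read-out is percent growth inhibition, with SEM given. 5-Fluorouracil and adriamycin serve as reference agents.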

Test [4] relates to COLO 205. The experiment in a line: Anticancer activity against human COLO205 cells assessed as growth inhibition at 50 uM after 48 hrs by SRB assay. The format is functional. The settings on record: COLO 205, 48 h, read-out: GI. The procedure, abridged: as §2
Test [5] has as its system HT-29. Description: Anticancer activity against human HT-29 cells assessed as growth inhibition at 50 uM after 48 hrs by SRB assay. Format: functional. The settings on record: HT-29, 48 h, read-out: GI. The procedure, abridged: as §2
Test [6] deals with HL-60. Description: Induction of apoptosis in p53-deficient human HL60 cells assessed as post-apoptotic cells at 50 uM after 6 hrs by FITC-conjugated annexinV/PI-based flow cytometric analysis (reference value: 1 %). Format: functional. In short, it runs like this:
as §1

The test system of test [7] is HL-60. Description: Induction of necrosis in p53-deficient human HL60 cells at 50 uM after 6 hrs by FITC-conjugated annexinV/PI-based flow cytometric analysis. Format: functional, cell-based. In short, it runs like this: as §1
Test [8] relates to SW-620. The experiment in a line: Anticancer activity against human SW620 cells assessed as growth inhibition at 50 uM after 48 hrs by SRB assay. The settings on record: SW-620, 48 h, read-out: GI. The format is functional. The procedure, abridged: as §2
In test [9] the test system is DU-145. The experiment in a line: Anticancer activity against human DU145 cells assessed as growth inhibition at 50 uM after 48 hrs by SRB assay. Format: functional. The following applies: DU-145, 48 h, read-out: GI. The procedure, abridged: as §2
Test [10] has as its system HL-60. Description: Induction of apoptosis in p53-deficient human HL60 cells assessed as DNA fragmentation at 50 uM after 6 hrs by agarose gel electrophoresis. The format is functional, cell-based. In short, it runs like this: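 2 × 10⁶ HL-60 cells treated with derivatives at 50 µM for 6 h, then scored for an apoptotic DNA ladder of 180–200 bp fragments or multiples. The positive control is 4 µM camptothecin for 6 h.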

The subject of test [11] is PC-3. Description: Anticancer activity against human PC3 cells assessed as growth inhibition at 50 uM after 48 hrs by SRB assay. Format: functional. The settings on record: PC-3, 48 h, read-out: GI. In short, it runs like this: as §2
The test system of test [12] is HL-60. The experiment in a line: Induction of autophagy in p53-deficient human HL60 cells at 50 uM after 6 hrs by acridine orange staining. The format is functional, cell-based. The procedure, abridged:
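Autophagy scored by flow cytometry of HL-60 cells stained with acridine orange after 6 h exposure.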

Molecules are shown by their SMILES. pIC50: −log10 of the molar value. Calls of active or inactive are those of the source. The rule behind the calls is not given here.

`CCC(=O)O[C@@H]1CC[C@@]2(C)[C@@H](CC[C@]3(C)[C@@H]2C(=O)C=C2[C@@H]4[C@@H](C)[C@H](C)CC[C@]4(C)CC[C@]23C)[C@@]1(C)C(=O)O` gave a pIC50 in [1] of 4.80. Further, the Activity in test [2] is 21%; in [6] it was 17%. The inhibition of growth at 50 µM is 69% in test [3]; 87% in test [4]; 89% in test [5]; 85% in [8]; 25% in test [9]; 64% in test [11]. In addition, the outcome in [7] and in test [12] was inactive. Moreover, the result in test [10] was Active.

`CCC(=O)O[C@H]1CC[C@@]2(C)[C@@H](CC[C@]3(C)[C@@H]2CC=C2[C@@H]4[C@@H](C)[C@H](C)CC[C@]4(C)CC[C@]23C)[C@@]1(C)C(=O)O`: the pIC50 in test [1] was 4.92. Further, the Activity in test [2] came out at 18%; in test [6], 20%. The inhibition of growth at 50 µM in [3] turned out to be 87%; in [4], 86%; in [5], 92%; in [8], 89%; in [9], 88%; in [11] it was 95%. Moreover, the result in test [7] and in [12] was inactive. Also, the outcome in test [10] was Active.

As to `CCC(=O)O[C@@H]1CC[C@@]2(C)[C@@H](CC[C@]3(C)[C@@H]2CC=C2[C@@H]4[C@@H](C)[C@H](C)CC[C@]4(C)CC[C@]23C)[C@@]1(C)C(=O)O`, the pIC50 in [1] was 4.89. Further, the results for the Activity in test [2] and in test [6] were 23% and 24%, respectively. Further, the inhibition of growth at 50 µM amounted to 86% in test [3]; 84% in test [4]; 93% in test [5]; 94% in test [8]; 91% in test [9]; 93% in [11]. In addition, the outcome in test [7] and in test [12] was inactive. Also, the result in test [10] was Active.

`C[C@H]1[C@H](C)CC[C@]2(C)CC[C@]3(C)C(=CC[C@@H]4[C@@]5(C)CC[C@@H](O)[C@](C)(C(=O)O)[C@@H]5CC[C@]43C)[C@H]12` [BOSWELLIC ACID] had a pIC50 in test [1] of 4.82. Further, the values for the Activity in [2] and in test [6] were 20% and 34%, respectively. The inhibition of growth at 50 µM in test [3] amounted to 43%; in [4], 85%; in [5] it was 66%; in test [8] it was 64%; in test [9], 92%; in [11], 100%. The outcome in [7] and in test [12] was inactive.

Consider `CC[C@@]1(O)C(=O)OCc2c1cc1n(c2=O)Cc2cc3ccccc3nc2-1` [CAMPTOTHECIN], for which the Activity in test [2] is 18%; in test [6], 7%.

On to `C[C@H]1[C@H](C)CC[C@]2(C)CC[C@]3(C)C(=CC[C@@H]4[C@@]5(C)CC[C@H](O)[C@](C)(C(=O)O)[C@@H]5CC[C@]43C)[C@H]12`, for which the inhibition of growth at 50 µM in test [3] turned out to be 69%; in [4], 81%; in test [5] it was 70%; in test [8], 63%; in [9], 89%; in test [11] it was 72%.

For `COC(=O)[C@@]1(C)C(=O)CC[C@]2(C)[C@H]3C(=O)C=C4[C@@H]5[C@@H](C)[C@H](C)CC[C@]5(C)CC[C@@]4(C)[C@]3(C)CC[C@@H]12`, the inhibition of growth at 50 µM in test [3] was found to be 10%; in test [4], 30%; in test [5], 17%; in test [8] it was 11%; in test [9] it was 23%; in test [11], 3%.

Turning to `COC(=O)[C@@]1(C)[C@H](O)CC[C@@]2(C)[C@H]1CC[C@]1(C)[C@@H]2C(=O)C=C2[C@@H]3[C@@H](C)[C@H](C)CC[C@]3(C)CC[C@]21C`, the inhibition of growth at 50 µM turned out to be 50% in test [3]; 70% in test [4]; 67% in test [5]; 67% in test [8]; 65% in test [9]; 87% in test [11].

Regarding `COC(=O)[C@@]1(C)C(=O)CC[C@]2(C)[C@H]3CC=C4[C@@H]5[C@@H](C)[C@H](C)CC[C@]5(C)CC[C@@]4(C)[C@]3(C)CC[C@@H]12`, the inhibition of growth at 50 µM in [3] was determined as 7%; in test [4], 34%; in test [5], 33%; in [8] it was 34%; in test [9] it was 50%; in [11] it was 44%.

Turning to `CCC(=O)O[C@H]1CC[C@@]2(C)[C@@H](CC[C@]3(C)[C@@H]2C(=O)C=C2[C@@H]4[C@@H](C)[C@H](C)CC[C@]4(C)CC[C@]23C)[C@@]1(C)C(=O)O`, the inhibition of growth at 50 µM in test [3] turned out to be 63%; in test [4] it was 83%; in test [5] it was 64%; in test [8], 72%; in [9], 89%; in test [11], 96%.

For the compound `CCCC(=O)O[C@@H]1CC[C@@]2(C)[C@@H](CC[C@]3(C)[C@@H]2CC=C2[C@@H]4[C@@H](C)[C@H](C)CC[C@]4(C)CC[C@]23C)[C@@]1(C)C(=O)O`, in test [1], the pIC50 is 4.85. The Activity was found to be 31% in [2] and 13% in [6]. Also, the inhibition of growth at 50 µM in test [3] turned out to be 94%; in test [4], 88%; in test [5] it was 95%; in test [8], 93%; in [9], 89%; in test [11], 77%. Besides, the outcome in test [7] and in test [12] was inactive. The outcome in test [10] was Active.
